Laboratory results: ChEMBL document CHEMBL3865821, “Amino substituted benzimidazo[1,2-a]quinolines: Antiproliferative potency, 3D QSAR study and DNA binding properties” (Eur J Med Chem, 2016)

Experiments:
[1] = Antiproliferative activity against human HCT116 cells after 72 hrs by MTT assay; type: functional, cell-based; conditions: HCT-116, 72 h
Procedure, shortened: (§1)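 Tumour cells were grown as monolayers in DMEM with 10 % FBS, 2 mM L-glutamine, penicillin and streptomycin at 37 °C under 5 % CO₂. Tenfold dilutions from 10^-8 to 10^-4 M were applied for 72 h, followed by MTT read at 570 nm. IC50 came from linear regression of percentage growth; at least two experiments, quadruplicate points.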

[2] = Antiproliferative activity against human MCF7 cells after 72 hrs by MTT assay; type: functional, cell-based; conditions: MCF7, 72 h; procedure, shortened: as §1
[3] = Binding affinity to duplex calf thymus DNA assessed as change in melting temperature at drug/DNA ratio of 0.5 by spectrophotometric analysis
Procedure, shortened: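 Calf-thymus DNA at 20 μM was heated with or without compound at 10 or 20 μM (drug/base-pair ratio 0.5 or 1) in BPE buffer (6 mM Na₂HPO₄, 2 mM NaH₂PO₄, 1 mM EDTA, pH 7.1). A260 was read every minute from 20 to 100 °C, rising 1 °C per min, and ΔTm was derived.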

[4] = Antiproliferative activity against human H460 cells after 72 hrs by MTT assay; type: functional, cell-based; conditions: NCI-H460, 72 h
Procedure, shortened: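 Tumour cells were grown as monolayers in DMEM with 10 % FBS, 2 mM L-glutamine, penicillin and streptomycin at 37 °C under 5 % CO₂. They were seeded at 3×10^4 cells/mL (HCT 116, H460) or 5×10^4 cells/mL (MCF-7). Tenfold dilutions from 10^-8 to 10^-4 M were applied for 72 h, followed by MTT read at 570 nm. IC50 came from linear regression of percentage growth; at least two experiments, quadruplicate points.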

[5] = Antiproliferative activity against human shGFP-fused HMLE cells after 72 hrs by MTT assay; type: cell-based
Procedure, shortened: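 HMLE-shGFP cells were kept in a 1:1 mix of DMEM + 10 % FBS with insulin, hydrocortisone and HuMEC medium at 37 °C, 5 % CO₂. Agents were given as tenfold dilutions from 10^-8 to 10^-4 M for 72 h, then MTT absorbance was read at 570 nm. IC50 was interpolated by linear regression of percentage growth; at least two experiments, each point in quadruplicate.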

| SMILES | IC50 ([1]; read-out: IC50) | IC50 ([1]; read-out: pIC50 (converted)) | IC50 ([2]; read-out: IC50) | IC50 ([2]; read-out: pIC50 (converted)) | ΔTm [3] | IC50 ([4]; read-out: IC50) | IC50 ([4]; read-out: pIC50 (converted)) | IC50 [5] |
| --- | --- | --- | --- | --- | --- | --- | --- | --- |
| N#Cc1c(N2CCCCC2)c2ccc(N3CCCCC3)cc2n2c1nc1ccccc12 | 11 µM | 11 µM | 10 µM | 10 µM | 0.7 °C | 15 µM | 15 µM | – |
| N#Cc1c(N2CCOCC2)c2ccc(N3CCOCC3)cc2n2c1nc1ccccc12 | 11 µM | 11 µM | 9 µM | 8.99 µM | 0.5 °C | 18 µM | 18 µM | – |
| CCCCCCNc1ccc2cc(C#N)c3nc4ccccc4n3c2c1 | 5 µM | 5 µM | 5 µM | 5 µM | – | 5 µM | 5 µM | – |
| COc1cccc2c1C(=O)c1c(O)c3c(c(O)c1C2=O)C[C@@](O)(C(=O)CO)C[C@@H]3O[C@H]1C[C@H](N)[C@H](O)[C@H](C)O1 [DOXORUBICIN] | – | – | – | – | – | 0.03 µM | – | 0.01 µM |
| CC(C)Nc1ccc2c(NC(C)C)c(C#N)c3nc4ccccc4n3c2c1 | ≥ 10 µM | 10 µM | 7 µM | 7 µM | – | 21 µM | 21 µM | – |
| CCCCNc1ccc2c(NCCCC)c(C#N)c3nc4ccccc4n3c2c1 | 7 µM | 7 µM | 5 µM | 5 µM | – | 4 µM | 4 µM | – |
| CNc1ccc2c(NC)c(C#N)c3nc4ccccc4n3c2c1 | 7 µM | 7 µM | 2 µM | 2 µM | 1.2 °C | ≥ 100 µM | 100 µM | – |
| CCCCCCNc1c(C#N)c2nc3ccccc3n2c2ccccc12 | 4 µM | 4 µM | 3 µM | 3 µM | – | 2 µM | 2 µM | – |
| CCN(CC)c1ccc2c(N(CC)CC)c(C#N)c3nc4ccccc4n3c2c1 | 16 µM | 16 µM | 22 µM | 22 µM | – | 25 µM | 25 µM | – |
| CN1CCN(c2c(C#N)c3nc4ccccc4n3c3ccccc23)CC1 | 3 µM | 3 µM | 3 µM | 3 µM | – | 4 µM | 4 µM | – |
| CCCN(CCC)c1ccc2c(N(CCC)CCC)c(C#N)c3nc4ccccc4n3c2c1 | 14 µM | 14 µM | 21 µM | 21 µM | 0 °C | 29 µM | 29 µM | – |
| CC1CN(c2ccc3c(N4CC(C)NC(C)C4)c(C#N)c4nc5ccccc5n4c3c2)CC(C)N1 (stereo unspecified) | 0.4 µM | 0.4 µM | 1 µM | 1 µM | – | 0.8 µM | 0.8 µM | 0.2 µM |
| CC(C)CCNc1c(C#N)c2nc3ccccc3n2c2ccccc12 | 5 µM | 5 µM | 4 µM | 4 µM | – | 2 µM | 2 µM | – |
| CN1CCN(c2ccc3cc(C#N)c4nc5ccccc5n4c3c2)CC1 | 0.6 µM | 0.6 µM | 2 µM | 2 µM | – | 1 µM | 1 µM | 0.5 µM |
| CN1CCN(c2ccc3c(N4CCN(C)CC4)c(C#N)c4nc5ccccc5n4c3c2)CC1 | 2 µM | 2 µM | 3 to 4 µM | 3 µM | – | 3 to 4 µM | 4 µM | – |
| CC(C)Nc1c(C#N)c2nc3ccccc3n2c2ccccc12 | 13 µM | 13 µM | 20 µM | 20 µM | – | 5 µM | 5 µM | – |
| CCCCCCNc1ccc2c(NCCCCCC)c(C#N)c3nc4ccccc4n3c2c1 | > 100 µM | > 100 µM | > 100 µM | > 100 µM | – | > 100 µM | 500 µM | – |
| CC1CN(c2ccc3cc(C#N)c4nc5ccccc5n4c3c2)CC(C)N1 (stereo unspecified) | 0.3 µM | 0.3 µM | 0.6 µM | 0.6 µM | 0 °C | 0.5 µM | 0.5 µM | 0.2 µM |
| CC(C)CCNc1ccc2c(NCCC(C)C)c(C#N)c3nc4ccccc4n3c2c1 | 6 µM | 6 µM | 2 µM | 2 µM | – | 5 µM | 5 µM | 6 µM |
| COc1cc([C@@H]2c3cc4c(cc3[C@@H](O[C@@H]3O[C@@H]5CO[C@@H](C)O[C@H]5[C@H](O)[C@H]3O)[C@H]3COC(=O)[C@H]23)OCO4)cc(OC)c1O [ETOPOSIDE] | 5 µM | – | 1 µM | – | – | 0.1 µM | – | 0.4 µM |
| CC(C)Nc1ccc2cc(C#N)c3nc4ccccc4n3c2c1 | 0.8 µM | 0.8 µM | 0.7 µM | 0.7 µM | – | 2 µM | 2 µM | 1 µM |
| CC(C)CCNc1ccc2cc(C#N)c3nc4ccccc4n3c2c1 | 3 µM | 3 µM | 2 µM | 2 µM | – | 4 µM | 4 µM | 3 µM |
| CCCCCN(CCCCC)c1ccc2c(N(CCCCC)CCCCC)c(C#N)c3nc4ccccc4n3c2c1 | > 100 µM | > 100 µM | > 100 µM | > 100 µM | – | > 100 µM | 500 µM | – |
| CC1CN(c2c(C#N)c3nc4ccccc4n3c3ccccc23)CC(C)N1 (stereo unspecified) | 3 µM | 3 µM | 6 µM | 6 µM | – | 4 µM | 4 µM | 3 µM |
| CC(C)CNc1ccc2c(NCC(C)C)c(C#N)c3nc4ccccc4n3c2c1 | 2 µM | 2 µM | 2 µM | 2 µM | – | 3 µM | 3 µM | – |
